Test results: ChEMBL document CHEMBL1157060, “Antiviral and anti-inflammatory metabolites from the soft coral Sinularia capillosa” (J Nat Prod, 2010)
The source made the active and inactive calls. The calls are words filed in the database; no cut-off is given here.

How the values were obtained:
[1] = test system: RAW264.7; assay: Antiinflammatory activity in mouse RAW264.7 cells assessed as inhibition of LPS-stimulated iNOS expression at 10 uM after 16 hrs by Western blot analysis relative to control; assay type: functional
Procedure, shortened: (§1)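 LPS-stimulated RAW 264.7 macrophages were treated with each compound at 10 µM. iNOS and COX-2 protein levels were measured by immunoblot, with β-actin also probed. Band intensity was expressed relative to the LPS-alone group, set at 100%. Data are mean ± SEM (n = 5), and significance versus LPS alone was set at P < 0.05. CAPE at 10 µM served as positive control.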

[2] = test system: A549; assay: Cytotoxicity against human A549 cells after 2 days by MTT assay; assay type: functional
Procedure, shortened: (§2)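 The value reported is the ED50 against each tumour cell line. Mithramycin was run as positive control.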

[3] = test system: RAW264.7; assay: Antiinflammatory activity in mouse RAW264.7 cells assessed as inhibition of LPS-stimulated COX2 expression at 10 uM after 16 hrs by Western blot analysis relative to control; assay type: functional; procedure, shortened: as §1
[4] = test system: Yersinia enterocolitica; assay: Antibacterial activity against Yersinia enterocolitica ATCC 23715 at 100 ug/ml after 24 hrs; assay type: functional, organism-based
[5] = test system: Salmonella enterica; assay: Antibacterial activity against Salmonella enteritidis ATCC 13076 at 100 ug/ml after 24 hrs; assay type: functional, organism-based; details: Salmonella enterica subsp. enterica serovar Enteritidis
[6] = test system: HT-29; assay: Cytotoxicity against human HT-29 cells after 2 days by MTT assay; assay type: functional; procedure, shortened: as §2
[7] = test system: Serratia marcescens; assay: Antibacterial activity against Serratia marcescens ATCC 25419 at 100 ug/ml after 24 hrs; assay type: functional, organism-based
[8] = test system: P388; assay: Cytotoxicity against mouse P388 cells after 2 days by MTT assay; assay type: functional; details: for EC50: P388, 48 h, read-out: ED50 (the source's name); procedure, shortened: as §2
[9] = test system: Shigella sonnei; assay: Antibacterial activity against Shigella sonnei ATCC 11060 at 100 ug/ml after 24 hrs; assay type: functional, organism-based
[10] = test system: Klebsiella aerogenes; assay: Antibacterial activity against Enterobacter aerogenes ATCC 13048 at 100 ug/ml after 24 hrs; assay type: functional, organism-based
[11] = test system: Human betaherpesvirus 5; assay: Antiviral activity against HCMV assessed as protection from virus-induced cytopathogenicity after 7 days by coulter counter; assay type: functional, organism-based; details: Human betaherpesvirus 5, 168 h

Row | Compound | inhibition [1] | Activity [2] | inhibition [3] | Activity [4] | Activity [5] | Activity [6] | Activity [7] | Activity [8] | Activity [9] | Activity [10] | EC50 [8] | IC50 [11] | EC50 ([2]; A549, 48 h, read-out: ED50 (the source's name)) | EC50 ([6]; HT-29, 48 h, read-out: ED50 (the source's name))
1 | CC1(C)CC(O)C[C@@]2(C)OC(=O)C=C12 (stereo partly specified) | inactive | inactive | inactive | inactive | inactive | inactive | inactive | inactive | inactive | inactive |  |  |  | 
2 | C=C/C(C)=C/CCC(C)Cc1cc(C(=O)O)co1 (stereo unspecified) | inactive | inactive | inactive | inactive | inactive | inactive | inactive | inactive | inactive | inactive |  |  |  | 
3 | CC1=CC(=O)C(C/C=C(\C)CC/C=C(\C)CC/C=C(\C)CC[C@H](O)C(C)(C)O)=CC1=O [CAPILLOQUINONE] |  | inactive | inactive | inactive | inactive | inactive | inactive |  | inactive | inactive | 9.8 µM |  |  | 
4 | C/C(=C\Cc1cc(O)c(C)cc1O)CC/C=C(\C)Cc1cc(C)co1 |  | inactive | inactive | inactive | inactive | inactive | inactive | inactive | inactive | inactive |  | 15 µM |  | 
5 | C=C1CC[C@H](C)/C(C)=C\[C@H]2[C@H]1CC[C@]2(C)O | inactive | inactive | inactive | inactive | inactive | inactive | inactive | inactive | inactive | inactive |  |  |  | 
6 | C=CC(=C)C(CCC(C)Cc1cc(C(=O)OC)co1)OC(C)=O (stereo unspecified) | inactive | inactive | inactive | inactive | inactive | inactive | inactive | inactive | inactive | inactive |  |  |  | 
7 | CO[C@](C)(CC/C=C(\C)Cc1cc(C)co1)[C@@H]1Cc2cc(O)c(C)cc2O1 [CAPILLOBENZOFURANOL] | inactive | inactive | inactive | inactive | inactive | inactive | inactive | inactive | inactive | inactive |  | 13.5 µM |  | 
8 | CC1=CC(=O)C(C/C=C(\C)CC/C=C(\C)Cc2cc(C)co2)=CC1=O |  | inactive |  | inactive | inactive | inactive | inactive | inactive | inactive | inactive |  | 5.9 µM |  | 
9 | CO[C@H](C(=O)[C@@H](O)[C@@H](C)O)[C@@H]1Cc2cc3cc(O[C@H]4C[C@@H](O[C@@H]5C[C@@H](O)[C@H](O)[C@@H](C)O5)[C@H](O)[C@@H](C)O4)c(C)c(O)c3c(O)c2C(=O)[C@H]1O[C@H]1C[C@@H](O[C@@H]2C[C@@H](O)[C@@H](O[C@@H]3C[C@](C)(O)[C@H](O)[C@@H](C)O3)[C@@H](C)O2)[C@H](O)[C@@H](C)O1 [PLICAMYCIN] |  |  |  |  |  |  |  |  |  |  | 0.06 µM |  | 0.07 µM | 0.07 µM
10 | C/C(=C\CC[C@]1(C)C=Cc2cc(O)c(C)cc2O1)Cc1cc(C)co1 [CAPILLOBENZOPYRANOL] |  | inactive | inactive | inactive | inactive | inactive | inactive |  | inactive | inactive | 12.7 µM |  |  | 
